Laboratory results: ChEMBL document CHEMBL1148307, “Non-peptidic small-molecule inhibitors of the single-chain hepatitis C virus NS3 protease/NS4A cofactor complex discovered by structure-based NMR screening” (J Med Chem, 2004)
Values joined by “and” are separate entries in the source; they are usually repeats but may differ in a detail not shown here. Equal values may be shown once.

What follows are compounds tested against T1, NS3 (Hepatitis C virus, UniProt A3EZJ3) (assay: Dissociation constant for HCV NS3 protease substrate binding site). Settings: not given; call rule not given here.
T1 sequence (A3EZJ3 whole entry): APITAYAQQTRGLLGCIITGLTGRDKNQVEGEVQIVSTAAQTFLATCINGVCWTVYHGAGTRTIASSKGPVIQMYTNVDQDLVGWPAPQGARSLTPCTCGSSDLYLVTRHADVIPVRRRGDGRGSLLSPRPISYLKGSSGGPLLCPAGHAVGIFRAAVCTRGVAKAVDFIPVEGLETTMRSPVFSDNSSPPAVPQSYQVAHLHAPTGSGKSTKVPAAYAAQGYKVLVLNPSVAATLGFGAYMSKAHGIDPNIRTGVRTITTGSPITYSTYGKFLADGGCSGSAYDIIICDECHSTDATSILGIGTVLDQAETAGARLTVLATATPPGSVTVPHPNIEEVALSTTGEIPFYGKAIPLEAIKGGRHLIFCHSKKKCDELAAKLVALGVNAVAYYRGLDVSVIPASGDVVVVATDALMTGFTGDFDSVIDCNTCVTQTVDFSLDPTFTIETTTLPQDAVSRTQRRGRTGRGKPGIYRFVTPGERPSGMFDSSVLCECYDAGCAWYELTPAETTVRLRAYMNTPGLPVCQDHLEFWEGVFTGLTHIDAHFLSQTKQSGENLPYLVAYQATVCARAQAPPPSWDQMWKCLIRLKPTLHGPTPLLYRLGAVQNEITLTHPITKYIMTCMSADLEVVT
Set-up: species or system Hepacivirus hominis
Method in brief: (§1)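 Uniformly 15N-labeled single-chain ns4a–ns3p, 0.2 mM, in 75 mM potassium phosphate pH 6.5, 20 mM DTT, 95/5% H2O/D2O, 0.015% sodium azide. Spectra were recorded with and without compound at several compound concentrations. KD and bound shift were fitted by nonlinear least squares to a single-site binding equation, with total compound and protein concentrations known.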
`CC(C)(C)OC(=O)N[C@H](Cc1cc(I)c(O)c(I)c1)C(=O)O` was tested, and the Kd was “Active”. In the case of `CCOC(=O)C(Cc1cc(I)c(O)c(I)c1)c1ccccc1` (configuration not stated), the Kd is reported as “Not Active”. For `COc1ccc(C(=O)c2cc(OC)ccc2C(=O)O)cc1`, the Kd was “Insoluble”. `CC(C)(C)OC(=O)N[C@@H](Cc1cc(I)c(O)c(I)c1)C(=O)O` was tested, and the Kd was “Active”. With `Oc1c(I)cc(CCc2ccncc2)cc1I` the Kd was “Not Active”. With `O=C(c1ccc(Cl)cc1)c1cccc(Cl)c1C(=O)O` the Kd was “Insoluble”. In the case of `CC(=O)N[C@H](Cc1cc(I)c(O)c(I)c1)C(=O)O`, the Kd is reported as “Active”.

Same assay, conditions: read-out: Kd
`COc1c(I)cc(CC(C(=O)O)c2ccccc2)cc1I` (configuration not stated) was tested, and the Kd was > 1600 µM. With `COc1ccc(CC(C(=O)O)c2ccccc2)cc1` (configuration not stated) the Kd was > 8000 µM. `O=C(O)c1cc2cccc(Cl)c2[nH]1` showed a Kd of 1400 µM. With `Nc1ccc(C(=O)c2ccccc2)cc1` the Kd was > 30 µM and ~20 µM. Work on `O=C(O)CC(c1ccccc1)c1cc(I)c(O)c(I)c1` (configuration not stated) yielded a Kd of 40 µM. `O=C(O)C(Cc1cc([N+](=O)[O-])c(O)c([N+](=O)[O-])c1)c1ccccc1` (configuration not stated) was tested, and the Kd was > 8000 µM. Work on `O=C(O)CCc1cc(I)c(O)c(I)c1` yielded a Kd of 90 µM. `O=C(O)C(Cc1cc(Br)c(O)c(Br)c1)c1ccccc1` (configuration not stated) was tested, and the Kd was > 8000 µM. `COc1ccc2sc(C(=O)O)cc2c1` was tested, and the Kd was 8000 µM. Compound `O=C(O)c1cc2cc(Cl)ccc2[nH]1` [5-CHLOROINDOLE-2-CARBOXYLIC ACID] has a Kd of 300 µM. For `Cc1ccc(N)cc1NC(=O)c1ccc(N)cc1`, the Kd was 100000 µM. In the case of `O=C(O)c1ccccc1C(=O)c1cccc(Cl)c1`, the Kd is reported as > 10000 µM. `Nc1ccc(C(=O)Nc2ccc(Cl)c(N)c2)cc1` showed a Kd of 20000 µM. `Nc1ccc(CC(C(=O)O)c2ccccc2)cc1` (configuration not stated) was tested, and the Kd was > 8000 µM. In the case of `CNC(=O)Nc1ccc(C(=O)O)cc1`, the Kd is reported as > 210000 µM. `O=C(O)c1cc2cccc(Br)c2[nH]1` was tested, and the Kd was 1000 µM. `O=C(O)c1cc2cc(Cl)ccc2o1` showed a Kd of 2200 µM. `CC1(C(=O)Nc2ccc(O)cc2)CC1` showed a Kd of 8400 µM. Work on `O=C(O)c1cc(I)c(O)c(I)c1` yielded a Kd of 420 µM. In the case of `COc1ccc(NC(=O)C(C)(C)C)cc1`, the Kd is reported as > 100 µM. With `O=C(/C=N/O)Nc1ccc(C(=O)O)cc1` the Kd was > 250 µM. Work on `O=C(CCCl)Nc1ccc(O)cc1` yielded a Kd of 55000 µM. For `O=C(O)c1cc2cc(F)ccc2[nH]1` [5-FLUOROINDOLE-2-CARBOXYLIC ACID], the Kd was 2.9 µM. `CN(C)C(=O)Nc1ccc(O)c(C(F)(F)F)c1` gave a Kd of 12000 µM. Work on `O=C(O)c1ccccc1C(=O)c1ccc(O)cc1` yielded a Kd of 1600 µM. `O=C(O)c1ccc(O)cc1C(=O)c1ccc(O)cc1` was tested, and the Kd was > 10000 µM. In the case of `COc1ccc(NC(=O)C2(C)CC2)cc1`, the Kd is reported as > 60000 µM. `O=C(O)c1cc2ccc(Cl)cc2[nH]1` showed a Kd of 400 µM. `O=C(O)c1ccccc1Oc1ccc(Cl)cc1` was tested, and the Kd was 7000 µM. With `COc1ccc(C(=O)c2ccc[nH]2)cc1` the Kd was > 20 µM. For `CC(=O)c1ccc(OCCC(=O)O)cc1`, the Kd was > 20000 µM. `O=C(O)c1cc2ccccc2s1` was tested, and the Kd was 1700 µM. Work on `c1ccc2c(c1)NC1SCCCN21` (configuration not stated) yielded a Kd of ~1.9 µM. In the case of `COc1ccc(NC(=O)c2ccccc2C(=O)O)cc1`, the Kd is reported as 22000 µM. With `Cc1ccc2[nH]c(C(=O)O)cc2c1` the Kd was 1200 µM. In the case of `CON(C)C(=O)Nc1ccc(O)c(C(F)(F)F)c1`, the Kd is reported as 8000 µM. For `CCC(=O)Nc1ccc(O)cc1` [PARAPROPAMOL], the Kd was 34000 µM. `CC(=O)c1ccc(OCC(=O)O)cc1` was tested, and the Kd was > 20000 µM. With `O=C(O)c1ccccc1Cc1ccc(O)cc1` the Kd was > 7000 µM. With `O=C(O)c1ccccc1C(=O)c1ccc(Cl)cc1` the Kd was ~3 µM. For `O=C(O)CCCc1ccc(C(=O)c2ccccc2C(=O)O)cc1`, the Kd was 40000 µM. For `COC(=O)[C@H](N)Cc1cc(I)c(O)c(I)c1`, the Kd was > 2500 µM. For `O=C(O)c1ccccc1Cc1ccc(Cl)cc1`, the Kd was > 7000 µM. With `O=C(O)C(F)(F)C(F)(F)C(=O)O` the Kd was ~5.2 µM. In the case of `COc1ccc(NC(=O)C(C)C)cc1`, the Kd is reported as 70000 µM. With `O=C(O)C(Cc1cc(I)c(O)c(I)c1)c1ccccc1` (configuration not stated) [IODOALPHIONIC ACID] the Kd was 110 µM. Work on `CC(C)C(=O)Nc1ccc(O)c(C(F)(F)F)c1` yielded a Kd of 8000 µM. `O=C(O)c1ccccc1C(=O)c1ccc(F)cc1` was tested, and the Kd was ~4000 µM. With `COc1ccc(N)cc1NC(=O)c1ccc(N)cc1` the Kd was > 20000 µM. In the case of `CN(C)C(=O)c1cccc(C(=O)c2ccc(Cl)cc2)c1C(=O)O`, the Kd is reported as > 10000 µM. With `Nc1ccc(C(=O)O)cc1` [AMINOBENZOIC ACID] the Kd was > 40000 µM. `O=C(O)c1cc2cc(Br)ccc2[nH]1` showed a Kd of 200 µM. For `COc1ccc2[nH]c(C(=O)O)cc2c1`, the Kd was 4000 µM. In the case of `COc1ccc(C(=O)c2ccccc2C(=O)O)cc1`, the Kd is reported as 1000 µM. `O=C(O)c1cc2c(Cl)cccc2[nH]1` was tested, and the Kd was 800 µM. `Cc1ccc(C(=O)c2ccccc2C(=O)O)cc1` gave a Kd of 1600 µM. With `O=C(O)C(Cc1ccc(O)cc1)c1ccccc1` (configuration not stated) the Kd was > 8000 µM. In the case of `O=C(O)c1cc2ccccc2[nH]1` [INDOLE-2-CARBOXYLIC ACID], the Kd is reported as 12000 µM. `CC1(C(=O)Nc2ccc(O)c(C(F)(F)F)c2)CC1` showed a Kd of 690 µM. `O=C(O)c1cc(Br)ccc1C(=O)c1ccc(O)cc1` was tested, and the Kd was > 600 µM. `COc1ccc(C(=O)C2CC2)cc1` was tested, and the Kd was > 20000 µM. In the case of `Cc1ccc(NC(=O)c2ccc(N)cc2)c(N)c1`, the Kd is reported as > 20000 µM. `Nc1cc(O)nc(-c2cc(I)c(O)c(I)c2)n1` showed a Kd of ~230 µM. In the case of `O=C(O)COc1c(I)cc(CC(C(=O)O)c2ccccc2)cc1I` (configuration not stated), the Kd is reported as > 8000 µM. `O=C(O)c1ccccc1Oc1ccc(F)cc1` was tested, and the Kd was 7000 µM. `O=C(O)CCCc1cc(I)c(O)c(I)c1` was tested, and the Kd was 140 µM. `Nc1ccc(C(=O)c2cccnc2N)cc1` was tested, and the Kd was 70000 µM. Compound `CC(C)C(=O)Nc1ccc(O)cc1` has a Kd of 17000 µM. Work on `O=C(O)c1cc2ccccc2o1` yielded a Kd of 6400 µM. In the case of `Cc1ccc(C(=O)O)c(C(=O)c2ccc(O)cc2)c1`, the Kd is reported as > 5000 µM. `Nc1ccc(C(=O)c2ccc(N)cc2)cc1` was tested, and the Kd was > 20000 µM. `COc1ccc(NC(=O)CCC(=O)O)cc1` was tested, and the Kd was > 110000 µM. With `O=C(O)c1ccccc1C(=O)c1ccc(C(F)(F)F)cc1` the Kd was 4000 µM. `COC(=O)c1cccc(C(=O)c2ccc(Cl)cc2)c1C(=O)O` was tested, and the Kd was > 10000 µM. Work on `Cn1c(C(=O)O)cc2ccccc21` yielded a Kd of 8100 µM. Compound `O=C(O)Cc1ccccc1C(=O)c1ccc(Cl)cc1` has a Kd of 4000 µM.

These compounds were tested against T1, NS3 (assay: Dissociation constant for HCV NS3 protease substrate binding site; protein precipitation at 1:2 compound [100 uM]/protein ratio). Settings: not given.
Set-up: species or system Hepacivirus hominis
Method in brief: as §1
`O=C(O)C(Cc1cc(I)c(O)c(I)c1)c1ccc(-c2ccccc2)cc1` (configuration not stated) was tested, and the Kd was “No Delta CS”. `O=C(O)C(Cc1cc(I)c(O)c(I)c1)c1ccc2ccccc2c1` (configuration not stated) was tested, and the Kd was “No Delta CS”. For `CC(C)c1ccc(C(Cc2cc(I)c(O)c(I)c2)C(=O)O)cc1` (configuration not stated), the Kd was “No Delta CS”.

Each compound was assayed against T1, NS3 (assay: Inhibition constant for HCV NS3 protease substrate binding site). Settings: not given.
Set-up: species or system Hepacivirus hominis
`Cc1ccc(S(=O)(=O)NNC(=S)c2ccccc2)cc1` was tested, and the Ki was 650 µM. `CC(C)(C)OC(=O)N[C@H](Cc1cc(I)c(O)c(I)c1)C(=O)O` gave a Ki of 260 µM. `O=C(O)CC(c1ccccc1)c1cc(I)c(O)c(I)c1` (configuration not stated) showed a Ki of 100 µM. `O=C(O)CCc1cc(I)c(O)c(I)c1` was tested, and the Ki was 80 µM. `O=C(O)c1cc(I)c(O)c(I)c1` was tested, and the Ki was 600 µM. `O=C(O)C(Cc1cc(I)c(O)c(I)c1)c1ccccc1` (configuration not stated) [IODOALPHIONIC ACID] showed a Ki of 140 µM. In the case of `CC(C)(C)OC(=O)N[C@@H](Cc1cc(I)c(O)c(I)c1)C(=O)O`, the Ki is reported as 310 µM. Compound `O=C(O)CCCc1cc(I)c(O)c(I)c1` has a Ki of 180 µM. For `CC(C)(C)OC(=O)c1ccccc1C(=O)c1ccc(OCCCOC(=O)N[C@@H](Cc2cc(I)c(O)c(I)c2)C(=O)OC(C)(C)C)cc1`, the Ki was 1 µM. `O=C(N[C@@H](Cc1cc(I)c(O)c(I)c1)C(=O)O)OCCCOc1ccc(C(=O)c2ccccc2C(=O)O)cc1` showed a Ki of 0.8 µM. Work on `CC(=O)N[C@H](Cc1cc(I)c(O)c(I)c1)C(=O)O` yielded a Ki of 210 µM.
